Assay results reported in ChEMBL document CHEMBL3739303, “Targeting the Src Homology 2 (SH2) Domain of Signal Transducer and Activator of Transcription 6 (STAT6) with Cell-Permeable, Phosphatase-Stable Phosphopeptide Mimics Potently Inhibits Tyr641 Phosphorylation and Transcriptional Activity” (J Med Chem, 2015).
Activity calls are given as the source filed them. No cut-off for these calls is given here. Peptide text beside a SMILES is read from it.

Experiments:
[1] = Cytotoxicity against human BEAS2B cells assessed as cell viability at <=1 uM after 72 hrs by MTS assay; type: cell-based; conditions: beas-2b
Procedure, shortened: (§1)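 Beas-2B seeded at 2000 cells/well; 10 mM DMSO stocks serially diluted in DMSO and equal amounts added to cultures; 72 h at 37 °C; medium replaced by 1:5 MTS/PBS, 1 h further incubation; viable cells read as optical density at 490 nm.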

[2] = Cytotoxicity against human BEAS2B cells assessed as cell viability after 72 hrs by MTS assay; type: cell-based; conditions: beas-2b; procedure, shortened: as §1
Mus musculus = organism: Mus musculus; assay: Inhibition of IL2-induced STAT5 phosphorylation at Y694 in CD4+ T lymphocytes isolated from C57BL/6J mouse at 0.5 to 5 uM preincubated for 2 hrs followed by activation with plate-bound anti-CD3/anti-CD28 and IL2 for 15 mins by Western blot analysis; type: cell-based
Procedure, shortened: (§2)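 CD4+ T cells from C57BL/6J mice, sorted by AutoMACS; activated 15 min with plate-bound anti-CD3 and/or anti-CD28 with IL-2, IL-6 or IL-4; lysed with protease inhibitors plus 10 mM NaF and 1 mM Na3VO4; Bradford-normalised immunoblots for pSTAT1 (Tyr701), pSTAT5 (Tyr694), pSTAT6 (Tyr641) and total STATs.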

[3] = target: Signal transducer and activator of transcription 3 (Mus musculus) (UniProt P42227); assay: Inhibition of IL6-induced STAT3 phosphorylation at S727 in CD4+ T lymphocytes isolated from C57BL/6J mouse preincubated for 2 hrs followed by activation with plate-bound anti-CD3/anti-CD28 for 15 mins by Western blot analysis
[4] = target: T1, Signal transducer and activator of transcription 6 (Homo sapiens) (UniProt P42226); assay: Inhibition of IL4-induced STAT6 phosphorylation in human MDA-MB-468 cells at 0.1 to 5 uM incubated for 2 hrs followed by stimulation with IL4 for 1 hr by Western blot assay; type: cell-based
T1 sequence (whole entry): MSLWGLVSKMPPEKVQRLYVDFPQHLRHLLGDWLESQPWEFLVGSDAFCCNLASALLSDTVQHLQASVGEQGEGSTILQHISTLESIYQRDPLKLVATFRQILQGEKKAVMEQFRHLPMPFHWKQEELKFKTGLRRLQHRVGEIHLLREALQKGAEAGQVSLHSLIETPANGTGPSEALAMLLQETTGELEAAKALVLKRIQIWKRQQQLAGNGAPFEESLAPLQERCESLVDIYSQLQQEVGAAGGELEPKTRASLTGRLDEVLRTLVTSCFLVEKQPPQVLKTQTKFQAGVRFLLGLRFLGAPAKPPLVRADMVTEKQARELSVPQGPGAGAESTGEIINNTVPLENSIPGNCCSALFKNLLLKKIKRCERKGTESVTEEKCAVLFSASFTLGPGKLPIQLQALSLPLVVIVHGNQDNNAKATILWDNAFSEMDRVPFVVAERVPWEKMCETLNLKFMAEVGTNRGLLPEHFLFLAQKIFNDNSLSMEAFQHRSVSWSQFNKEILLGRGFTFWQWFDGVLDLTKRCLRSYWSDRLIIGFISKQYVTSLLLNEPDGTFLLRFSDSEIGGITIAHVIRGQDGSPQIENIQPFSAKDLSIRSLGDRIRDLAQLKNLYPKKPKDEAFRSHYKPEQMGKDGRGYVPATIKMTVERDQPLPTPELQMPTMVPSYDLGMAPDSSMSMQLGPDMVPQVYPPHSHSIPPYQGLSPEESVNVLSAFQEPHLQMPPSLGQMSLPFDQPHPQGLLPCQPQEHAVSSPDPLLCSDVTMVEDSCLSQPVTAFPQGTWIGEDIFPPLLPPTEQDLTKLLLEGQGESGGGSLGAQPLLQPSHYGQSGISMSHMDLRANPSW
Procedure, shortened: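 MDA-MB-468 breast cancer cells serum-starved, treated with prodrugs, then IL-4 stimulated; pSTAT6 read by Western blot.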

[5] = target: T2, Signal transducer and activator of transcription 1 (Mus musculus) (UniProt P42225); assay: Inhibition of IL6-induced STAT1 phosphorylation at Y701 in CD4+ T lymphocytes isolated from C57BL/6J mouse preincubated for 2 hrs followed by activation with plate-bound anti-CD3/anti-CD28 and IL6 for 15 mins by Western blot analysis; type: cell-based; procedure, shortened: as §2
T2 sequence (whole entry): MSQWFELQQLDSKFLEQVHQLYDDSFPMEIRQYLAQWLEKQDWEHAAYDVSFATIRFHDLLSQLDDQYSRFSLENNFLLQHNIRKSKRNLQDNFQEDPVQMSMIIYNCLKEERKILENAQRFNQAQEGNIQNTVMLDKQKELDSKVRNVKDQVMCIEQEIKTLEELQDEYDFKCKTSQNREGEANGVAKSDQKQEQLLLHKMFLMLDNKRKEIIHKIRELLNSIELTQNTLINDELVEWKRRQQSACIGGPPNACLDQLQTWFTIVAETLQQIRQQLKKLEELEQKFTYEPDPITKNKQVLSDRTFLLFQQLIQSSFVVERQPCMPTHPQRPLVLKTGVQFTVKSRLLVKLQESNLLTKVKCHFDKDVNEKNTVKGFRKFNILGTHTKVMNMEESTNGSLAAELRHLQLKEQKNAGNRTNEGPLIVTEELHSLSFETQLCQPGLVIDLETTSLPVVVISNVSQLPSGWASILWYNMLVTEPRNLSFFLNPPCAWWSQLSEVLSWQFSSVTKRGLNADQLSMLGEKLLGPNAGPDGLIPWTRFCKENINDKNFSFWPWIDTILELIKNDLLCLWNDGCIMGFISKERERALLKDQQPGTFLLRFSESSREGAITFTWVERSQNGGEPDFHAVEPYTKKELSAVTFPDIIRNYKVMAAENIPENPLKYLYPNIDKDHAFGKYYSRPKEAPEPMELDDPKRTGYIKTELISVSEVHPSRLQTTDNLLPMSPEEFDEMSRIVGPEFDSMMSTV

[6] = target: T1, Signal transducer and activator of transcription 6 (Homo sapiens); assay: Inhibition of IL4-induced STAT6 phosphorylation at tyrosine 641 in human Beas-2B cells at 50 to 100 nM incubated for 2 hrs followed by stimulation with IL4 for 1 hr by Western blot assay; type: cell-based
Procedure, shortened: (§3)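 Beas-2B seeded at 3.0 × 10^5 cells/well the day before; prodrugs from DMSO stocks added to final concentrations for 2 h, then IL-4 (2 ng/mL) for 1 h. PBS-washed cells lysed with PMSF, protein by modified Lowry; blots blocked in 3% BSA/TBST, probed for pSTAT6 (Tyr641), stripped and reprobed for total STAT6; ECL on X-ray film.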

[7] = target: T3, Signal transducer and transcription activator 6 (Mus musculus) (UniProt P52633); assay: Inhibition of IL4-induced STAT6 phosphorylation at Y641 in CD4+ T lymphocytes isolated from C57BL/6J mouse preincubated for 2 hrs followed by activation with plate-bound anti-CD3/anti-CD28 and IL4 for 15 mins by Western blot analysis; type: cell-based; procedure, shortened: as §2
T3 sequence (whole entry): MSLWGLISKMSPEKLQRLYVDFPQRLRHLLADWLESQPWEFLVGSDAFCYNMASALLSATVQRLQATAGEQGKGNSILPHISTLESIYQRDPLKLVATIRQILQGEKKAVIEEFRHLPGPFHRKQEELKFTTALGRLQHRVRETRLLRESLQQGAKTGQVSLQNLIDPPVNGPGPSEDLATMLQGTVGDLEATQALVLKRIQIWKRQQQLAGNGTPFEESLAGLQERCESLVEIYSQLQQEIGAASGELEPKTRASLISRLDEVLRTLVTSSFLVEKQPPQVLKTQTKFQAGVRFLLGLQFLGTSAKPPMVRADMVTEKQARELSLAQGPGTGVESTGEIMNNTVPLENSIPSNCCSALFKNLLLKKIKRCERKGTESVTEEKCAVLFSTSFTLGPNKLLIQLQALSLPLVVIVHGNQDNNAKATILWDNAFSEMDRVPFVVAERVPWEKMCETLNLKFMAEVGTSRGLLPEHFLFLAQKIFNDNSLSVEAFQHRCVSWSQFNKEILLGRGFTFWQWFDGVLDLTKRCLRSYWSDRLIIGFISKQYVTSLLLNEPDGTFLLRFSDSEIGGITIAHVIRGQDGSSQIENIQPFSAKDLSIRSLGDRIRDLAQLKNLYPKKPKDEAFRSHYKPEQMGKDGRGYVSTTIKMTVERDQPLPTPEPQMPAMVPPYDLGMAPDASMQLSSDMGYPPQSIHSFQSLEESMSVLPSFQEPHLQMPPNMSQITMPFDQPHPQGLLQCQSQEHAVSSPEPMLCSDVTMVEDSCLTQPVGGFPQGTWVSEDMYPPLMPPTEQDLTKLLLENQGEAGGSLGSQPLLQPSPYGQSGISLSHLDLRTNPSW

[8] = target: RAC-alpha serine/threonine-protein kinase (Homo sapiens) (UniProt P31749); assay: Inhibition of EGF-induced AKT phosphorylation at S473 in human MDA-MB-468 cells at 5 uM incubated for 2 hrs followed by stimulation with EGF for 1 hr by Western blot assay; type: cell-based
[9] = target: T1, Signal transducer and activator of transcription 6 (Homo sapiens); assay: Inhibition of IL4-stimulated STAT6 phosphorylation at tyrosine 641 in human Beas-2B cells at 0.025 to 5 uM incubated for 2 hrs followed by stimulation with IL4 for 1 hr by Western blot assay; type: cell-based; procedure, shortened: as §3
[10] = target: T1, Signal transducer and activator of transcription 6 (Homo sapiens); assay: Inhibition of IL4-induced STAT6 phosphorylation at tyrosine 641 in human Beas-2B cells at 100 to 500 nM incubated for 2 hrs followed by stimulation with IL4 for 1 hr by Western blot assay; type: cell-based; procedure, shortened: as §3
[11] = target: T1, Signal transducer and activator of transcription 6 (Homo sapiens); assay: Inhibition of IL-13-stimulated STAT6 SH2 domain phosphorylation in human Beas-2B cells assessed as inhibition of CCL26 mRNA expression at 100 nM preincubated for 2 hrs followed by stimulation with IL-13 for 24 hrs by RT-PCR analysis relative to control
[12] = target: T1, Signal transducer and activator of transcription 6 (Homo sapiens); assay: Inhibition of IL-13-stimulated STAT6 SH2 domain phosphorylation in human Beas-2B cells assessed as inhibition of CCL26 mRNA expression preincubated for 2 hrs followed by stimulation with IL-13 for 24 hrs by RT-PCR analysis
[13] = target: T4, Signal transducer and activator of transcription 6 (Homo sapiens, UniProt P42226); assay: Inhibition of STAT6 (unknown origin) expressed in Escherichia coli using FAM-Ala-pTyr-Lys-ProPhe-Gln-Asp-Leu-Ile-NH2 as substrate by fluorescence polarization assay
T4 sequence (P42226 whole entry): T1 sequence (whole entry)
Procedure, shortened: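 His6-tagged STAT6 construct (coiled-coil, DNA-binding, linker and SH2 domains), purified by nickel IMAC; competitive FP binding. STAT6 at 480 nM mixed with 20 nM FAM-labelled phosphopeptide probe, then equal volume of serially diluted peptides (from 200 μM) added. Buffer: 50 mM NaCl, 10 mM Hepes, 1 mM Na4EDTA, 2 mM DTT, 1% NP-40. mP plotted against log concentration; IC50 by nonlinear regression; triplicate, three probe preparations; mean ± SD.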

Sequence of Signal transducer and activator of transcription 3 (Mus musculus) (P42227 whole entry): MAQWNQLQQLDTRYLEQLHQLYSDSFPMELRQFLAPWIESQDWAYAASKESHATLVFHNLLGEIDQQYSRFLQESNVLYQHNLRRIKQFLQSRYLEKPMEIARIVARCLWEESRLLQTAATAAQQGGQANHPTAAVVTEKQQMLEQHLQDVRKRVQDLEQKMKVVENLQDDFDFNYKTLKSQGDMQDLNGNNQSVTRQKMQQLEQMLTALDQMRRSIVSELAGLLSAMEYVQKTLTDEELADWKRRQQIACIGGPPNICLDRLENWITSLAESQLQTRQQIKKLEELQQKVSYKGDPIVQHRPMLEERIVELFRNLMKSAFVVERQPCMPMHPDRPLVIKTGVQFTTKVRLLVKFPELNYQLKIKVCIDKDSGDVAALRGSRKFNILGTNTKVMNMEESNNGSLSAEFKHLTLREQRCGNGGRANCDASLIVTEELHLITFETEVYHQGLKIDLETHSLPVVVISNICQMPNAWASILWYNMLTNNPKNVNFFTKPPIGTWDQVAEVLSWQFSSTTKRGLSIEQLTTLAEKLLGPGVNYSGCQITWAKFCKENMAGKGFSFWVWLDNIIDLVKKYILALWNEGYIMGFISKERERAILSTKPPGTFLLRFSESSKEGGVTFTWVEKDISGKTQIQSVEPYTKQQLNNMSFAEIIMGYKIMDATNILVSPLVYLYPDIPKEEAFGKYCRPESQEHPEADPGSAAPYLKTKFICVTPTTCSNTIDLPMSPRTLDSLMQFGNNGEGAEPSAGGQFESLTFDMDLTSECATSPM
Sequence of RAC-alpha serine/threonine-protein kinase (Homo sapiens) (P31749 whole entry): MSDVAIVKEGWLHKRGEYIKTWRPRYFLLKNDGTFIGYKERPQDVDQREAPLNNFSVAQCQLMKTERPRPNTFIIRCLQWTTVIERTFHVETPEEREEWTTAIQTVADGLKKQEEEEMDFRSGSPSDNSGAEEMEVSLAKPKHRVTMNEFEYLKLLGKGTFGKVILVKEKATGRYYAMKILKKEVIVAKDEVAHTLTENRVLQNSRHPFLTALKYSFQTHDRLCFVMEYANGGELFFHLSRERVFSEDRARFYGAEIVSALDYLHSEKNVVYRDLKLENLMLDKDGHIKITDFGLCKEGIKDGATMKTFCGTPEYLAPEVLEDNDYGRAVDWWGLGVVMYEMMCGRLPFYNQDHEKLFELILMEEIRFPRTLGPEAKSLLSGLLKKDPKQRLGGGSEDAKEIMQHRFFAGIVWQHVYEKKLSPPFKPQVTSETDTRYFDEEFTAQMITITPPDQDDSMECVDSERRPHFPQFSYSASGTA

| inhibition [3] | inhibition [5] | inhibition [7] | SMILES | inhibition (Mus musculus) | IC50 [13] [µM] | also measured |
| --- | --- | --- | --- | --- | --- | --- |
| inactive | inactive | Active | CN(C(=O)[C@@H]1CCCN1C(=O)[C@@H](NC(=O)/C=C/c1ccc(C(F)(F)P(=O)(OCOC(=O)C(C)(C)C)OCOC(=O)C(C)(C)C)cc1)C(C)(C)C)c1ccccc1 | Active | – | Activity [1]: Non-toxic; Activity [2]: Non-toxic; inhibition [4]: Active; inhibition [6]: Active; inhibition [8]: Active |
| inactive | inactive | Active | C/C(=C\C(=O)N[C@H](C(=O)N1CCC[C@H]1C(=O)N(C)C1CCCCC1)C(C)(C)C)c1ccc(C(F)(F)P(=O)(OCOC(=O)C(C)(C)C)OCOC(=O)C(C)(C)C)cc1 | Active | – | Activity [2]: Non-toxic; inhibition [9]: Active |
| inactive | inactive | Active | CC(C)(C)C(=O)OCOP(=O)(OCOC(=O)C(C)(C)C)C(F)(F)c1ccc(/C=C/C(=O)N[C@H](C(=O)N2CCC[C@H]2C(=O)N(c2ccccc2)c2ccccc2)C(C)(C)C)cc1 | Active | – | Activity [1]: Non-toxic; inhibition [4]: Active; inhibition [10]: Active |
| inactive | inactive | inactive | CC(C)(C)C(=O)OCOP(=O)(OCOC(=O)C(C)(C)C)C(F)(F)c1ccc(/C=C/C(=O)N[C@H](C(=O)N2CCC[C@H]2C(=O)N(c2ccccc2)c2ccc(I)cc2)C(C)(C)C)cc1 | – | – | inhibition [11]: > 50%; inhibition [12]: Dose-dependent effect |

More lines, now with the values behind:

| SMILES | inhibition [3] | inhibition [5] | inhibition [7] | inhibition (Mus musculus) | IC50 [13] [µM] | also measured |
| --- | --- | --- | --- | --- | --- | --- |
| CC(=O)N[C@@H](Cc1ccc(OP(=O)(O)O)cc1)C(=O)N[C@@H](CCCCN)C(=O)N1CCC[C@H]1C(=O)N[C@@H](Cc1ccccc1)C(N)=O (HELM PEPTIDE1{[ac].[O=C([C@H](Cc1ccc(OP(=O)(O)O)cc1)N[*:1])[*:2]].K.P.F.[am]}$$$$V2.0) | – | – | – | – | 6.1 | – |
| CC(C)(C)[C@H](NC(=O)c1cc2cc(OP(=O)(O)O)ccc2[nH]1)C(=O)N1CCC[C@H]1C(=O)N(c1ccccc1)c1ccc(I)cc1 | – | – | – | – | 0.14 | – |
| NCCCC[C@H](NC(=O)[C@H](Cc1ccc(OP(=O)(O)O)cc1)NC(=O)/C=C/c1ccccc1)C(=O)N1CCC[C@H]1C(=O)N[C@@H](Cc1ccccc1)C(N)=O (HELM PEPTIDE1{[O=C(/C=C/c1ccccc1)[*:2]].[O=C([C@H](Cc1ccc(OP(=O)(O)O)cc1)N[*:1])[*:2]].K.P.F.[am]}$$$$V2.0) | – | – | – | – | 6.6 | – |
| C/C(=C\C(=O)N[C@H](C(=O)N1CCCC1CN(C)c1ccccc1)C(C)(C)C)c1ccc(OP(=O)(O)O)cc1 (stereo partly specified) | – | – | – | – | 0.41 | – |
